The text below walks through data of ChEMBL document CHEMBL2046351, “Discovery of cyclic sulfone hydroxyethylamines as potent and selective β-site APP-cleaving enzyme 1 (BACE1) inhibitors: structure-based design and in vivo reduction of amyloid β-peptides” (J Med Chem, 2012).

Each structure is given as a SMILES string. pIC50: −log10 of the molar value.

In series [1] the target is Cathepsin D (Homo sapiens, UniProt P07339). In words: Inhibition of human recombinant CatD using Mca-GKPILFFRLK(DNP)-dR-NH2 as substrate after 1 hr by fluorescence analysis.
Series [2] concerns MDR1 (human). Put plainly: Apparent permeability across MDCK cells expressing human MDR1 at 5 uM after 2 hrs by LC-MS analysis. The series is classed as ADME, cell-based, Canis lupus familiaris. The note with it: dog. The gist of the method: (§1)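 MDCK cells retrovirally transduced with human MDR1, seeded on transwells ≥3 days; bidirectional transport at 5 μM, 2 h, 37 °C, LC/MS quantitation. Papp = (dQ/dt)/(A·C0), A 0.11 cm2; ER = Papp B>A / Papp A>B. Means of at least three experiments.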

The test system of series [3] is MDR1 (human). Put plainly: Efflux ratio of permeability from basolateral to apical over apical to basolateral side of MDCK cells expressing human MDR1 at 5 uM after 2 hrs by LC/MS analysis. The series is classed as ADME, cell-based, Canis lupus familiaris. The note with it: dog. A digest of the protocol: as §1
Series [4] can be described thus: AUC (0 to infinity) in C57BL/6 mouse at 2 umol/kg, iv dosed in N-methyl pyrrolidone/blank plasma (10:90 v/v) by LC/MS/MS analysis. On the set-up: dose 2 umol/kg, time infinity, route intravenous. It is filed as ADME, organism-based. A digest of the protocol: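 Male C57BL/6 mice got a single injection into the saphenous vein under light anaesthesia at 5 mL/kg. Blood was taken at 5 and 30 min and 1, 2, 4, 6 and 8 h (n = 3 per time). Blood was extracted by acetonitrile precipitation and quantified by LC-MS/MS against a weighted linear calibration. AUC came from noncompartmental analysis with 1/Y weighting.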

A short description of series [5]: Blood clearance in C57BL/6 mouse at 2 umol/kg, iv dosed in N-methyl pyrrolidone/blank plasma (10:90 v/v) by LC/MS/MS analysis. It is filed as ADME, organism-based. A digest of the protocol: (§2)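 Male C57BL/6 mice, saphenous vein injection under light anesthesia, 5 mL/kg. Blood at 5, 30 min and 1, 2, 4, 6, 8 h; brain at 5 min, 1, 4, 8 h; n = 3/time. LC-MS/MS after acetonitrile precipitation (brain water-homogenized). Noncompartmental analysis, 1/Y weighting, terminal slope from ≥3 points.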

Series [6] in a line: Volume of distribution at steady state in C57BL/6 mouse at 2 umol/kg, iv dosed in N-methyl pyrrolidone/blank plasma (10:90 v/v) by LC/MS/MS analysis. The series is classed as ADME, organism-based. Particulars: read-out: Vdss. The gist of the method: as §2
The nature of series [7]: Half life in C57BL/6 mouse at 2 umol/kg, iv dosed in N-methyl pyrrolidone/blank plasma (10:90 v/v) by LC/MS/MS analysis. It is filed as ADME, organism-based. The gist of the method: as §2
A short description of series [8]: AUC (0 to infinity) in C57BL/6 mouse at 30 umol/kg, po dosed in carboxymethyl cellulose 0.5% w/v in water/Tween 80 (99.5/0.5, v/v) by LC/MS/MS analysis. The series is classed as ADME, organism-based. Also noted: dose 30 umol/kg, route oral, time infinity. The note with it: in vivo. A digest of the protocol:
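Male C57BL/6 mice were dosed by oral gavage at 10 mL/kg. Blood was sampled at 0.25, 0.5, 1, 2, 4 and 6 h postdose, extracted by acetonitrile precipitation and quantified by LC-MS/MS (typical LLOQ 0.4 ng/mL). AUCinf was obtained by noncompartmental analysis of concentration–time profiles, weighting 1/Y, with at least three terminal log-linear points.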

Series [9] is described as follows: Oral bioavailability in C57BL/6 mouse at 30 umol/kg dosed in carboxymethyl cellulose 0.5% w/v in water/Tween 80 (99.5/0.5, v/v) by LC/MS/MS analysis. The series is classed as ADME, organism-based. The note with it: in vivo. The gist of the method: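 Oral gavage (10 mL/kg) to male C57BL/6 mice with iv reference segment (2 μmol/kg, NMP/blank plasma 10:90). Noncompartmental analysis of LC-MS/MS blood profiles, 1/Y weighting; %F = dose-normalized oral AUC / dose-normalized iv AUC × 100, assuming linear pharmacokinetics between doses.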

Series [10] concerns Brain. Put plainly: Drug uptake in C57BL/6 mouse brain at 60 umol/kg, po dosed in carboxymethyl cellulose 0.5% w/v in water/Tween 80 (99.5/0.5, v/v) measured 1 hr post dosing by LC/MS/MS analysis. The series is classed as ADME, organism-based. The note with it: in vivo. The gist of the method: (§3)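 Male C57BL/6 mice dosed by oral gavage, 10 mL/kg. Blood sampled 0.25, 0.5, 1, 2, 4, 6 h; brain at 1 and/or 4 h; n = 3 per time. Blood acetonitrile-precipitated, brain water-homogenized then precipitated; LC-MS/MS with weighted linear calibration.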

The nature of series [11]: Drug uptake in C57BL/6 mouse blood at 60 umol/kg, po dosed in carboxymethyl cellulose 0.5% w/v in water/Tween 80 (99.5/0.5, v/v) measured 1 hr post dosing by LC/MS/MS analysis. The series is classed as ADME, organism-based. Particulars: read-out: Drug uptake. A digest of the protocol:
as §3

The subject of series [12] is Brain. In words: Drug uptake in C57BL/6 mouse brain at 60 umol/kg, po dosed in carboxymethyl cellulose 0.5% w/v in water/Tween 80 (99.5/0.5, v/v) measured 4 hrs post dosing by LC/MS/MS analysis. The series is classed as ADME, organism-based. The note with it: in vivo. The gist of the method:
as §3

Series [13] can be described thus: Drug uptake in C57BL/6 mouse blood at 60 umol/kg, po dosed in carboxymethyl cellulose 0.5% w/v in water/Tween 80 (99.5/0.5, v/v) measured 4 hrs post dosing by LC/MS/MS analysis. It is filed as ADME, organism-based. Particulars: read-out: Drug uptake. The gist of the method:
as §3

Series [14] in a line: Ratio of drug uptake in brain to blood in C57BL/6 mouse at 60 umol/kg, po dosed in carboxymethyl cellulose 0.5% w/v in water/Tween 80 (99.5/0.5, v/v) measured 1 hr post dosing by LC/MS/MS analysis. The series is classed as ADME, organism-based. The gist of the method: as §3
The nature of series [15]: Ratio of drug uptake in brain to blood in C57BL/6 mouse at 60 umol/kg, po dosed in carboxymethyl cellulose 0.5% w/v in water/Tween 80 (99.5/0.5, v/v) measured 4 hrs post dosing by LC/MS/MS analysis. The series is classed as ADME, organism-based. A digest of the protocol:
as §3

Series [16] is filed under the species Homo sapiens. Put plainly: Selectivity index, ratio of IC50 for human recombinant CatD to IC50 for human recombinant BACE1.
Series [17] concerns the target Beta-secretase 1 (Homo sapiens, UniProt P56817).

Cathepsin D, sequence (P07339 65-162 limits assumed): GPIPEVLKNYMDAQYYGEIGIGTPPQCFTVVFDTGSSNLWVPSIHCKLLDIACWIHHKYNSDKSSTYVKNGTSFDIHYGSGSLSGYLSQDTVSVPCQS
Cathepsin D, sequence (P07339 169-412 limits assumed): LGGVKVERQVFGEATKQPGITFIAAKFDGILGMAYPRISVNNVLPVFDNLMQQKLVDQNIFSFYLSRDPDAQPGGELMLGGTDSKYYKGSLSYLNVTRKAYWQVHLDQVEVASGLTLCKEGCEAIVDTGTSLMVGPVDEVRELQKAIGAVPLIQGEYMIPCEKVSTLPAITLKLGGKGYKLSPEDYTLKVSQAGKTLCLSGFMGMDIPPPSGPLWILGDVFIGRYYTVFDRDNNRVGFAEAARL
Beta-secretase 1, sequence (P56817 whole entry): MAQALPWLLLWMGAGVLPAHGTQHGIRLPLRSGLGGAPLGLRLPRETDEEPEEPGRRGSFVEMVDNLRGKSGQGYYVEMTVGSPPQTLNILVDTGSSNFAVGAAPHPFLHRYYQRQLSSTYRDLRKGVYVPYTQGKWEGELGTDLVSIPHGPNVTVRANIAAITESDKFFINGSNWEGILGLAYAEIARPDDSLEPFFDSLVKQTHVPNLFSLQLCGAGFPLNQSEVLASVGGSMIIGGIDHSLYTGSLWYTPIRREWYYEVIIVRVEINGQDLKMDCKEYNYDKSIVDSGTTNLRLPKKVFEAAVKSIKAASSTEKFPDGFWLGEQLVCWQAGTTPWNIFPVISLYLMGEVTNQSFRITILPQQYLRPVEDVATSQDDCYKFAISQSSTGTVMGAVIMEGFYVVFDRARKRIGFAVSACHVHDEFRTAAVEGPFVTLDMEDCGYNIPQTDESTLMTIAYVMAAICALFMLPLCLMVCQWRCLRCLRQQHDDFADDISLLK

For the compound `CC(C)(C)c1cccc(CN[C@H]2CS(=O)(=O)C[C@@H](Cc3ccc(N)c(Br)c3)[C@@H]2O)c1`, the pIC50 in series [1] is 6.14; in series [17] it was 6.85. Moreover, the Papp at 2 h, 5 µM in series [2] was found to be 13 ×10⁻⁶ cm/s. Also, the efflux ratio at 2 h, 5 µM in [3] stood at 2. Further, the AUC(0-inf) worked out at 4.09 µM·h in series [4] and 6.43 µM·h in [8]. The compound also registered a clearance in series [5] of 8.1 mL/min/kg. In addition, the Vd in series [6] was found to be 1.6 L/kg. The same compound had a half-life in series [7] of 4 h. The bioavailability in [9] was found to be 10%. Besides, the Drug uptake was found to be 2.17 nmol/g in series [10] and 1.92 nmol/g in [12]. Moreover, in [11], the concentration at 1 h worked out at 4.07 µM. Further, in series [13], the concentration at 4 h was 2.98 µM. Also, the partition ratio (Kp) at 1 h in series [14] stood at 0.5. The partition ratio (Kp) at 4 h in [15] came out at 0.6. For the same compound, the Ratio IC50 in series [16] was 5.

What is called pIC50 is the negative decadic logarithm of the IC50, by convention in mol/L. As usually defined, the Papp is a coefficient for how fast a substance crosses the barrier. For orientation: efflux ratio means the permeability from basolateral to apical divided by that in the opposite direction, in the common usage. One may read the AUC(0-inf) as the area under the concentration-time curve extrapolated to infinity. A high value points to high exposure. By clearance is commonly meant the volume of plasma or blood freed of the substance per unit of time. Read a high clearance as a high capacity for elimination. Usually half-life stands for the time needed for the level to fall by half in the phase considered. What is called bioavailability is dose-corrected exposure relative to a reference, in per cent. Low readings indicate little systemic uptake, high ones much systemic uptake. As a reminder, the Kp is tissue or fluid exposure divided by exposure in the circulation.
